Consider 19 molecules from PubChem BioAssay.

The source made the active and inactive calls. Rule as the data show it, unless noted: active = inhibition above about 30%; inactive = the rest.

Experiment [1] in a line: reduced viability of SK-BR-3 breast cancer cells – cell-based, 24 h, human, pilot screen (AID 572;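 active = viability at or below 10% of carrier control in both of two separate runs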;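 also: compound exposure lasted between 18 and 24 h rather than exactly 24 h; 100% = carrier-treated control wells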). The settings on record: SK-BR-3 viability, CellTiter-Glo luminescence, at 10 µM, stronger effect = lower value. A general note: In ATP-based viability assays light output follows the ATP content of the culture.
Experiment [2] can be described thus: HUVEC growth inhibition – cell-based, human, primary screen (AID 575;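 active = viability at or below 30% in both replicate assays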;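 also: 100% = median of untreated cell wells with 0.1% DMSO on each plate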). The settings on record: HUVEC proliferation, CellTiter-Glo luminescence, 72 h; at 10 µM; stronger effect = lower value. The gist of the method:
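Test system: primary human umbilical vein endothelial cells; medium: endothelial basal medium with 2% FBS plus growth supplements; dosing: 10 µM compound only; times: 72 h treatment at 37 °C; signal: CTG luminescence; read-out: % viability relative to median vehicle-well signal on each plate; control set: vehicle and MePR control wells; plate: 384-well, collagen-coated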

Experiment [3] is described as follows: H69AR cell proliferation blockers – human, duplicate replicates, primary screen (AID 580;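 active = viability at or under a set limit in both replicates, limit being median viability minus 3 SD, cut at about 48% in these data, passing the limit was not always enough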;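 also: 100% = mean luminescence of untreated wells and 0% = no signal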). The settings on record: H69AR lung tumor cells viability, ATP luminescence, 72 h; at 10 µM; stronger effect = lower value.
Experiment [4] in a line: MRP1 drug-resistance reversers in H69AR cells – cell-based, doxorubicin co-treatment, pilot screen (AID 601;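 active = viability loss from added drug above about 55%, and viability with drug at most 40%, in both replicates, limit read from the data, passing the limit was not always enough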). The following applies: CellTiter-Glo, 72 h, at 10 µM; for differential viability (reversal): stronger effect = higher value.
The nature of experiment [5]: yeast transport mutant growth inhibition pilot in 384-well plates, post-Golgi transport modulator project (AID 636; in the data active = inhibition above about 31%). The settings on record: absorbance 615 nm, about 18 h, stronger effect = higher value.
Experiment [6] can be described thus: growth suppression of yeast trafficking mutant, preliminary HTS, modulators of trafficking downstream of Golgi apparatus project, 1536-format plate, OD 615 nm (AID 637). The settings on record: yeast transport mutant growth, absorbance 615 nm, 18 h; stronger effect = higher value.
The mark [7] stands for this setting: H69AR cells + 2 uM doxorubicin, measured here: viability with 2 uM doxorubicin, stronger effect = lower value.
Setting [8] is: H69AR cells, compound alone cytotoxicity.

The viability is a read-out of living cells in per cent, often relative to untreated cells. What is called inhibition is the drop in the measured response relative to a control, in per cent. For `C[N+](C)(C)CCCCCCCCCC[N+](C)(C)C`, the viability was 106% (inactive) in experiment [1]; 100% (inactive) in experiment [2]; 104% (inactive) in experiment [3]; 90% in experiment [4] (setting [7]); 104% in experiment [4] (setting [8]). In experiment [4] (H69AR cells + 2 uM doxorubicin), the differential viability (reversal) was 13.9% (inactive). In addition, the inhibition was 1.69% (inactive) in experiment [5] and -1.5% (inactive) in experiment [6].

Regarding `Cn1c(=O)c2c(ncn2CCO)n(C)c1=O`, the viability was 119% (inactive) in experiment [1]; 91% (inactive) in experiment [2]; 100% (inactive) in experiment [3]; 93% in experiment [4] (setting [7]); 100% in experiment [4] (setting [8]). For the same molecule, the differential viability (reversal) in experiment [4] (H69AR cells + 2 uM doxorubicin) was 7.42% (inactive). The inhibition in experiment [5] was 0% (inactive); in experiment [6], 0.67% (inactive).

Regarding `CC(=O)N1CCc2cc(S(=O)(=O)NCCC(=O)NC3CCCc4ccccc43)ccc21` (configuration not stated), the viability was 113% (inactive) in experiment [1]; 112% (inactive) in experiment [2]; 88.9% (inactive) in experiment [3]; 90% in experiment [4] (setting [7]); 88.9% in experiment [4] (setting [8]). Moreover, the differential viability (reversal) in experiment [4] (H69AR cells + 2 uM doxorubicin) was -1.16% (inactive). Also, the inhibition in experiment [5] was -4% (inactive); in experiment [6], -3.27% (inactive).

For the molecule `Cn1cnc2c1c(=O)[nH]c(=O)n2C`, the viability in experiment [1] is 108% (inactive); in experiment [2], 85.7% (inactive); in experiment [3] it was 96.1% (inactive); in experiment [4] (setting [7]), 96.8%; in experiment [4] (setting [8]) it was 96.1%. Moreover, the differential viability (reversal) in experiment [4] (H69AR cells + 2 uM doxorubicin) is -0.7% (inactive). Besides, the inhibition in experiment [5] was -0.91% (inactive); in experiment [6], 6.33% (inactive).

Turning to `CCOC(=O)c1sc(NC(=O)CSc2nnc(-c3ccc(OC)cc3)n2CCOC)nc1C`, the viability was 99% (inactive) in experiment [1]; 97.2% (inactive) in experiment [2]; 101% (inactive) in experiment [3]; 79.6% in experiment [4] (setting [7]); 101% in experiment [4] (setting [8]). In experiment [4] (H69AR cells + 2 uM doxorubicin), the differential viability (reversal) was 21.8% (inactive). The inhibition in experiment [5] is -4.94% (inactive); in experiment [6], 1.31% (inactive).

Take `O=S(=O)(c1ccc(N2CCN(c3ccc(F)cc3)CC2)cc1)N1CCCC1`: the viability in experiment [1] is 111% (inactive); in experiment [2], 77.2% (inactive); in experiment [3], 75.7% (inactive); in experiment [4] (setting [7]), 80.6%; in experiment [4] (setting [8]), 75.7%. Also, the differential viability (reversal) in experiment [4] (H69AR cells + 2 uM doxorubicin) was -4.83% (inactive). In addition, the figures for the inhibition in experiment [5] and in experiment [6] were -0.91% (inactive) and 15.4% (inactive), respectively.

Turning to `Cc1cc(=O)c2n(Cc3ccccc3Cl)nc[n+]2[nH]1`, the viability is 115% (inactive) in experiment [1]; 100% (inactive) in experiment [2]; 97.1% (inactive) in experiment [3]; 88.3% in experiment [4] (setting [7]); 97.1% in experiment [4] (setting [8]). For the same molecule, the differential viability (reversal) in experiment [4] (H69AR cells + 2 uM doxorubicin) was 8.77% (inactive). Besides, the inhibition in experiment [5] was -4.4% (inactive); in experiment [6], 0% (inactive).

In the case of `Clc1ccccc1CN1CCc2sccc2C1`, the viability in experiment [1] was 95% (inactive); in experiment [2], 78.2% (inactive); in experiment [3] it was 99% (inactive); in experiment [4] (setting [7]), 79.1%; in experiment [4] (setting [8]), 99%. In addition, in experiment [4] (H69AR cells + 2 uM doxorubicin), the differential viability (reversal) is 19.9% (inactive). Also, the inhibition in experiment [5] was 1.95% (inactive); in experiment [6] it was 8.17% (inactive).

As for `CC1CCCC(C)N1C(=O)CSc1nnc(-c2cccs2)o1` (configuration not stated), the viability in experiment [1] was 92% (inactive); in experiment [2] it was 106% (inactive); in experiment [3], 95.1% (inactive); in experiment [4] (setting [7]) it was 96.8%; in experiment [4] (setting [8]), 95.1%. The differential viability (reversal) in experiment [4] (H69AR cells + 2 uM doxorubicin) is -1.69% (inactive). The figures for the inhibition in experiment [5] and in experiment [6] were 0.54% (inactive) and -3.09% (inactive), respectively.

Consider `CC(C)(C)NC(=O)CN(C(=O)C1CSC(=O)C1)c1ccc2c(c1)OCCO2` (configuration not stated), for which the viability in experiment [1] is 92% (inactive); in experiment [2], 112% (inactive); in experiment [3], 91.5% (inactive); in experiment [4] (setting [7]) it was 92.6%; in experiment [4] (setting [8]), 91.5%. Also, the differential viability (reversal) in experiment [4] (H69AR cells + 2 uM doxorubicin) is -1.13% (inactive). The inhibition is 0.95% (inactive) in experiment [5] and -4.55% (inactive) in experiment [6].

Take `O=C(O)/C=C/c1ccc(O)c(O)c1`: the viability in experiment [1] is 94% (inactive); in experiment [2] it was 69% (inactive); in experiment [3], 97.9% (inactive); in experiment [4] (setting [7]), 92.5%; in experiment [4] (setting [8]), 97.9%. In addition, in experiment [4] (H69AR cells + 2 uM doxorubicin), the differential viability (reversal) is 5.39% (inactive). Also, the figures for the inhibition in experiment [5] and in experiment [6] were -0.39% (inactive) and 1% (inactive), respectively.

On to `CCN1C(=O)C(C(=O)Nc2ccc(OC)cc2)C2CC1(C)Oc1ccccc12` (configuration not stated), for which the viability is 80% (inactive) in experiment [1]; 110% (inactive) in experiment [2]; 86.4% (inactive) in experiment [3]; 96.4% in experiment [4] (setting [7]); 86.4% in experiment [4] (setting [8]). In experiment [4] (H69AR cells + 2 uM doxorubicin), the differential viability (reversal) was -10% (inactive). In addition, the inhibition in experiment [5] was -8.51% (inactive); in experiment [6], -1.64% (inactive).

With `Nc1nc2c(ncn2COCCO)c(=O)[nH]1`, the viability is 97% (inactive) in experiment [1]; 86.9% (inactive) in experiment [2]; 98.9% (inactive) in experiment [3]; 95.5% in experiment [4] (setting [7]); 98.9% in experiment [4] (setting [8]). Also, the differential viability (reversal) in experiment [4] (H69AR cells + 2 uM doxorubicin) was 3.38% (inactive). Also, the inhibition in experiment [5] is 0.65% (inactive); in experiment [6], 3% (inactive).

With `CCOC(=O)c1ccc(NC(=O)N2CCN(Cc3cccc(F)c3)CC2)cc1`, the viability in experiment [1] is 91% (inactive); in experiment [2], 105% (inactive); in experiment [3], 84.4% (inactive); in experiment [4] (setting [7]) it was 93.6%; in experiment [4] (setting [8]), 84.4%. The differential viability (reversal) in experiment [4] (H69AR cells + 2 uM doxorubicin) is -9.16% (inactive). Further, the inhibition in experiment [5] is -5.21% (inactive); in experiment [6], 0.91% (inactive).

As for `Cc1nn(C)c(C)c1NC(=O)CSc1nc(Cc2ccccc2)nc2c1cnn2-c1ccccc1`, the viability was 116% (inactive) in experiment [1]; 88% (inactive) in experiment [2]; 78.8% (inactive) in experiment [3]; 78.7% in experiment [4] (setting [7]); 78.8% in experiment [4] (setting [8]). Also, the differential viability (reversal) in experiment [4] (H69AR cells + 2 uM doxorubicin) is 0.07% (inactive). Moreover, the inhibition was -2.05% (inactive) in experiment [5] and 5.48% (inactive) in experiment [6].

As to `CCOC(=O)N1CCN(C(=O)c2ccc3c(=O)n(Cc4ccc(OC)cc4)c(=S)[nH]c3c2)CC1`, the viability in experiment [1] is 99% (inactive); in experiment [2], 64.6% (inactive); in experiment [3], 72.5% (inactive); in experiment [4] (setting [7]), 25.1%; in experiment [4] (setting [8]) it was 72.5%. For the same molecule, the differential viability (reversal) in experiment [4] (H69AR cells + 2 uM doxorubicin) was 47.4% (inactive). Moreover, the inhibition in experiment [5] is -0.13% (inactive); in experiment [6], -5.08% (inactive).

On to `O=C(NCCCN1CCCC1=O)C1CCN(S(=O)(=O)N2CCOCC2)CC1`, for which the viability in experiment [1] is 90% (inactive); in experiment [2], 118% (inactive); in experiment [3], 100% (inactive); in experiment [4] (setting [7]) it was 94.8%; in experiment [4] (setting [8]), 100%. Also, the differential viability (reversal) in experiment [4] (H69AR cells + 2 uM doxorubicin) is 5.27% (inactive). The inhibition is 5.41% (inactive) in experiment [5] and -1.45% (inactive) in experiment [6].

For the molecule `CCN(CC)S(=O)(=O)c1cccc(-c2nnc(SCCOc3ccccc3C)o2)c1`, the viability is 75% (inactive) in experiment [1]; 89% (inactive) in experiment [2]; 87.9% (inactive) in experiment [3]; 69.3% in experiment [4] (setting [7]); 87.9% in experiment [4] (setting [8]). Moreover, the differential viability (reversal) in experiment [4] (H69AR cells + 2 uM doxorubicin) is 18.7% (inactive). Further, the inhibition in experiment [5] was -2.6% (inactive); in experiment [6], 8.36% (inactive).

For `COc1ccc(C(=O)Nc2ccc(S(=O)(=O)Nc3onc(C)c3C)cc2)cc1`, the viability in experiment [1] was 91% (inactive); in experiment [2], 108% (inactive); in experiment [3], 117% (inactive); in experiment [4] (setting [7]), 93.4%; in experiment [4] (setting [8]) it was 117%. Moreover, the differential viability (reversal) in experiment [4] (H69AR cells + 2 uM doxorubicin) is 23.6% (inactive). In addition, the inhibition in experiment [5] was -2.03% (inactive); in experiment [6] it was -0.91% (inactive).
